Test results: ChEMBL document CHEMBL1153925, “Synthesis, characterization and biological activity of ring-substituted 6-benzylamino-9-tetrahydropyran-2-yl and 9-tetrahydrofuran-2-ylpurine derivatives” (Bioorg Med Chem, 2009)

Experiments:
[1] = Stability assessed as compound peak area at pH 4 after 1 hr by HPLC-PDA method; format: physicochemical; conditions: read-out: Stability
In short: (§1)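 10^-2 M methanol solution diluted to 10^-4 M in McIlvaine buffer at pH 3, 4, 5, 6 or 7, then incubated at 25 °C. Direct injection onto reversed-phase C18 after 1 h and again after 24 h. Methanol/15 mM formic acid (pH 4, ammonium) gradient at 0.3 mL/min, PDA at 270 nm. Parent and released free base (m-topolin) reported as peak area %.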

[2] = Stability assessed as compound peak area at pH 7 after 1 hr by HPLC-PDA method; format: physicochemical; conditions: read-out: Stability; in short: as §1
[3] = Stability assessed as free base release at pH 6 after 1 hr by HPLC-PDA method; format: physicochemical; conditions: pH 6, 1 h; in short: as §1
[4] = Stability assessed as free base release at pH 3 after 1 hr by HPLC-PDA method; format: physicochemical; conditions: pH 3, 1 h; in short: as §1
[5] = system: MCF7; experiment: Cytotoxicity against human MCF7 cells after 72 hrs by Calcein AM assay; format: ADME, cell-based; conditions: MCF7, 72 h
[6] = Stability assessed as free base release at pH 6 after 24 hr by HPLC-PDA method; format: physicochemical; conditions: pH 6, 24 h; in short: as §1
[7] = Stability assessed as compound peak area at pH 5 after 1 hr by HPLC-PDA method; format: physicochemical; conditions: read-out: Stability; in short: as §1
[8] = system: Triticum aestivum; experiment: Cytokinin activity in wheat leaf assessed as stimulation of retention of chlorophyll in excised leaves at 0.1 mM relative to 6-benzylaminopurine; format: functional
[9] = system: BJ; experiment: Cytotoxicity against human BJ cells after 72 hrs by MTT assay; format: ADME, cell-based
[10] = Stability assessed as compound peak area at pH 3 after 1 hr by HPLC-PDA method; format: physicochemical; conditions: read-out: Stability; in short: as §1
[11] = Stability assessed as compound peak area at pH 3 after 24 hrs by HPLC-PDA method; format: physicochemical; conditions: read-out: Stability; in short: as §1
[12] = Stability assessed as free base release at pH 7 after 1 hr by HPLC-PDA method; format: physicochemical; conditions: pH 7, 1 h; in short: as §1
[13] = Stability assessed as free base release at pH 3 after 24 hr by HPLC-PDA method; format: physicochemical; conditions: pH 3, 24 h; in short: as §1
[14] = Stability assessed as free base release at pH 5 after 1 hr by HPLC-PDA method; format: physicochemical; conditions: pH 5, 1 h; in short: as §1
[15] = Stability assessed as compound peak area at pH 6 after 1 hr by HPLC-PDA method; format: physicochemical; conditions: read-out: Stability; in short: as §1
[16] = system: Amaranthus; experiment: Cytokinin activity in cotyledons assessed as dark induction of betacyanin synthesis at 100 uM relative to 6-benzylaminopurine; format: functional
[17] = Stability assessed as free base release at pH 4 after 24 hr by HPLC-PDA method; format: physicochemical; conditions: pH 4, 24 h; in short: as §1
[18] = Stability assessed as compound peak area at pH 5 after 24 hrs by HPLC-PDA method; format: physicochemical; conditions: read-out: Stability; in short: as §1
[19] = Stability assessed as free base release at pH 5 after 24 hr by HPLC-PDA method; format: physicochemical; conditions: pH 5, 24 h; in short: as §1
[20] = Stability assessed as compound peak area at pH 7 after 24 hrs by HPLC-PDA method; format: physicochemical; conditions: read-out: Stability; in short: as §1
[21] = Stability assessed as free base release at pH 4 after 1 hr by HPLC-PDA method; format: physicochemical; conditions: pH 4, 1 h; in short: as §1
[22] = Stability assessed as free base release at pH 7 after 24 hr by HPLC-PDA method; format: physicochemical; conditions: pH 7, 24 h; in short: as §1
[23] = system: K562; experiment: Cytotoxicity against human K562 cells after 72 hrs by Calcein AM assay; format: ADME, cell-based; conditions: K562, 72 h
[24] = system: Nicotiana tabacum; experiment: Cytokinin activity in tobacco callus assessed as stimulation of callus growth at 1 uM relative to 6-benzylaminopurine; format: functional
[25] = Stability assessed as compound peak area at pH 4 after 24 hrs by HPLC-PDA method; format: physicochemical; conditions: read-out: Stability; in short: as §1
[26] = Stability assessed as compound peak area at pH 6 after 24 hrs by HPLC-PDA method; format: physicochemical; conditions: read-out: Stability; in short: as §1

**Q.** For `Oc1cccc(CNc2ncnc3c2ncn3C2CCCCO2)c1` (stereo unspecified), which remaining at 1 h [1] is on record?
**A.** 99.5%

**Q.** What about the remaining at 1 h [2] of the same molecule?
**A.** 99.9%

**Q.** What about the Activity [3] of the same molecule?
**A.** 0.2%

**Q.** And the Activity [4]?
**A.** 1.2%

**Q.** What about the IC50 [5] of the same molecule?
**A.** > 100 µM

**Q.** What about the Activity [6] of the same molecule?
**A.** 0.7%

**Q.** What about the remaining at 1 h [7] of the same molecule?
**A.** 99.5%

**Q.** What about the Activity [8] of the same molecule?
**A.** 140%

**Q.** And the IC50 [9]?
**A.** > 100 µM

**Q.** And the remaining at 1 h [10]?
**A.** 98.8%

**Q.** And the remaining at 24 h [11]?
**A.** 39.6%

**Q.** What about the Activity [12] of the same molecule?
**A.** 0.1%

**Q.** And the Activity [13]?
**A.** 60.4%

**Q.** And the Activity [14]?
**A.** 0.5%

**Q.** What about the remaining at 1 h [15] of the same molecule?
**A.** 99.8%

**Q.** And the Activity [16]?
**A.** 100%

**Q.** And the Activity [17]?
**A.** 6.1%

**Q.** And the remaining at 24 h [18]?
**A.** 99.2%

**Q.** What about the Activity [19] of the same molecule?
**A.** 0.8%

**Q.** And the remaining at 24 h [20]?
**A.** 99.8%

**Q.** And the Activity [21]?
**A.** 0.5%

**Q.** What about the Activity [22] of the same molecule?
**A.** 0.2%

**Q.** What about the IC50 [23] of the same molecule?
**A.** 81 µM

**Q.** What about the Activity [24] of the same molecule?
**A.** 95%

**Q.** And the remaining at 24 h [25]?
**A.** 93.9%

**Q.** And the remaining at 24 h [26]?
**A.** 99.3%
